From PubChem
AHR act – human AHR activation; 2.5% of 320,000 active; activation, % at 5 µM; P35869; AHR-responsive luciferase reporter cells, luminescence; AID 2796; in the data active means activation above about 47%;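 further: 0% = vehicle wells and 100% = reference agonist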
MsrA act – activates bovine MsrA enzyme; purified bovine MsrA, absorbance read-out; activation, % at 10.6 µM; 0.3% of 360,000 active; in the data active means activation above about 7.5%;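 further: 0% = vehicle and 100% = reference activator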
MsrA inhibitor – inhibitors of bovine MsrA | 0.75% of 360,000 active | purified bovine MsrA, absorbance read-out | inhibition, % at 15.5 µM;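 further: 0% = vehicle wells with enzyme and 100% = reference inhibitor wells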
HTR2A ag – mouse HTR2A agonism via beta-arrestin recruitment; CHO-K1 mHTR2A beta-arrestin complementation, luminescence; percent of 30 µM serotonin response; P35363; activation, % at 7.6 µM; 0.66% of 360,000 active;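 active means activation above a run cutoff, the mean activation of all tested compounds plus 3 SD, cut at about 14% in these data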;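 further: 0% = plate median of compound wells and 100% = 30 µM serotonin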
Target sequence (P35363 whole entry, looked up): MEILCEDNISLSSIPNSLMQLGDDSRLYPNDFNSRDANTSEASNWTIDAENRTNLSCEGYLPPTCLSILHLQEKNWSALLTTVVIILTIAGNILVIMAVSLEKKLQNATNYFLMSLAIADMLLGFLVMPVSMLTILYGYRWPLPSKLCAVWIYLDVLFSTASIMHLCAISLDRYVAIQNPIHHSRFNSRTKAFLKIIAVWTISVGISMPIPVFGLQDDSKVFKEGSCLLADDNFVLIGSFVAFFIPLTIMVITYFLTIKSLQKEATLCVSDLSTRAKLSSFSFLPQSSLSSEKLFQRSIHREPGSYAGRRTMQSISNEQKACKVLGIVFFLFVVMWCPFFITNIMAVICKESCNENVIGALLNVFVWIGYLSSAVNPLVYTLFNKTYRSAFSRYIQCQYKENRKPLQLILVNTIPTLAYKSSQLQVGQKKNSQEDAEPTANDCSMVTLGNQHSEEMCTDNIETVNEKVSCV
Tb MetRS inh – Trypanosoma brucei MetRS inhibition; inhibition, % at 11.9 µM; purified T. brucei MetRS, ATP depletion, Kinase-Glo luminescence; AID 624268; 0.4% of 360,000 active;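 active means inhibition above a per-plate cutoff of the control wells' mean inhibition plus 3 SD, cut at about 5.5% in these data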;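 further: 0% = DMSO wells median and 100% = median of wells with control inhibitor compound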
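Dosing: 11.9 µM compound single dose, 0.9% DMSO; Assay system: purified T. brucei MetRS enzyme; Measured by: Kinase-Glo luciferase luminescence reporting remaining unconsumed ATP; Schedule: 15 min plus 2 h at 25 °C.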
AI-2 QS mod – modulates the Vibrio harveyi AI-2 quorum sensing system. activity change, % at 7.5 µM. 0.4% of 300,000 active. Vibrio harveyi JMH597 AI-2 luminescence/OD600 ratio, 9 h; active compounds read low; strain lacks LuxN and CqsS sensors; 0 = neutral-control median. AID 2094; in the data active means activity change below about -75%, passing the limit was not always enough;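 further: luminescence divided by OD600 gain over 9 h not by final OD600 alone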
MsrA conf – confirmation of bovine MsrA inhibitors. shares compounds with MsrA inhibitor. purified bovine MsrA, absorbance read-out. inhibition, % at 15.5 µM. 41% of 2,300 active;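 further: coupled to thioredoxin reductase with NADPH and selenocystamine and DMSO as substrate; 0% = vehicle only and 100% = full effect of reference inhibitor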
Numbers without * were called inactive; / = no result shown. Most compounds without a hit are left out; they make up all but 4.4% or so of the library. Unless noted, no stated cut-off is given here; in the data, active means inhibition above about 4.5%; inactive means the rest.

SMILES	AHR act	MsrA act	MsrA inhibitor	HTR2A ag	Tb MetRS inh	AI-2 QS mod	MsrA conf
O=C(CC1S/C(=N/N=C/c2ccco2)NC1=O)Nc1ccccc1 (centres undefined)	0	-3	5.3*	0	0	9	5.3*
COc1ccc(/C=C2\Oc3cc(OCC(=O)N4CC(O)C[C@H]4C(=O)O)ccc3C2=O)c(OC)c1OC (some centres undefined)	-1	1	4.9*	1	-1	10	3
COc1cc(C(=O)N2CCN(c3ccccc3)CC2)c2ccccc2n1	/	-3	0	-6	0	/	/
Cn1c(C(=O)N2CCOCC2)cc2c(=O)n3ccccc3nc21	1	-3	3	1	0	15	/
COc1ccc(/C=C(\NC(=O)c2ccco2)C(=O)Nc2ccc(C(C)=O)cc2)cc1	/	-9	5.4*	3	0	10	6.2*
Oc1ccc(Cl)cc1C1=Nc2ccccc2N=C(c2ccco2)C1	33	-1	1	-5	-1	11	/
N#C/C(C(=O)N1CCOCC1)=C1\Nc2ccccc2S1	-4	-7	7.9*	1	0	56	5.7*
O=C(Nc1ccc(C(=O)O)cc1)/C(=C\c1ccc2c(c1)OCO2)NC(=O)c1ccco1	0	-8	7.4*	0	0	17	5.0*
COc1ccc(C(=O)NCCc2c[nH]c3ccc(OC)cc23)cc1	1	-1	2	-1	0	11	/
O=C(CN1C(=O)S/C(=C\c2cccs2)C1=O)Nc1ccc(C(=O)O)c(O)c1	1	-5	5.3*	-4	0	15	6.0*
COc1ccc(/C=C/C(=O)c2ccncc2)c2ccccc12	53*	0	8.3*	-1	0	2	-1
O=C(O)c1ccc(/C=N/NC(=O)c2cc3ccccc3cc2O)cc1	2	-8	5.0*	-4	5	/	3
COc1cc([N+](=O)[O-])ccc1NC(=O)COC(=O)C=C(C)C	3	-11	2	6	-2	-23	/
C=CCNc1nc(N)c([N+](=O)[O-])c(NCCO)n1	0	-5	5.0*	-4	2	29	4.8*
Cc1cc(C(=O)N/N=C/c2c(CO)cnc(C)c2O)c2ccccc2n1	-3	1	1	-1	0	23	/
Cc1cccc(C(=O)Oc2c(Br)cc(Br)cc2/C=N/NC(=O)c2ccncc2)c1	-3	-2	-1	-3	0	4	/
CC(C)Cn1cc(C(=O)NCCCN2CCCC2=O)c2c3ccccc3n(C)c2c1=O	4	-11	4.9*	-2	-1	62	1
O=Cc1cn(-c2ccccc2)nc1-c1ccc2c(c1)OCCO2	8	-2	17*	6	0	/	12*
NC(=S)N/N=C/c1ccc(-c2cccc([N+](=O)[O-])c2)o1	-1	-3	5.1*	-1	0	14	7.6*
CC(/C=C/c1ccc2c(c1)OCO2)=N/NC(=O)c1ccc(C)nc1	41	-2	5.4*	-3	0	22	7.1*
COc1ccc(/C=N/NC(=O)c2cc3cc(OC)c(OC)cc3[nH]2)cc1	33	-1	5.3*	-1	-1	33	7.8*
Cc1cc(-c2onc(C)c2C(N)=O)no1	-1	-4	-2	2	-1	24	/
CCOC(=O)/C(C#N)=C1/C=CN(c2ccc(C)cc2)C=N1	3	-6	6.6*	-1	0	25	5.2*
Cc1cc(C(=O)N/N=C/c2cccs2)n[nH]1	11	-3	2	-3	0	24	/
CCOC(=O)c1c(C)[nH]c(C=O)c1Cc1cccc(Cl)c1	1	-10	-1	0	0	7	/
SMILES	AHR act	MsrA act	MsrA inhibitor	HTR2A ag	Tb MetRS inh	AI-2 QS mod	MsrA conf
Cn1ccc(C(=O)N/N=C/c2cccnc2)n1	14	-1	1	2	0	/	/
CC(=O)Nc1ccc(NC(=S)NC(=O)c2oc3ccccc3c2C)cc1	18	0	0	5	0	4	/
N#Cc1cn(-c2ccccc2)nc1-c1ccco1	19	-6	5.2*	-1	0	30	4
O=C(NCCCN1CCN(c2cccc(Cl)c2)CC1)c1ccc(N2CCCC2=O)cc1	-1	-6	0	4	0	8	/
CC(=O)NC(c1ccccc1)c1nc(-c2cccnc2)cs1 (centres undefined)	/	0	-1	0	0	/	/
O=C(/C=C/c1cccs1)c1ccc(N2CCOCC2)cc1	0	-4	6.1*	-1	0	19	2
OC(c1ccc(Cl)cc1)c1ncc(-c2cccc(C(F)(F)F)c2)[nH]1 (centres undefined)	/	-1	0	-4	0	/	/
c1ccc2c(-c3nnc(SCc4cn5ccccc5n4)o3)c[nH]c2c1	-2	0	-1	-3	2	19	/
CCOc1ccc(NC(=O)c2ccc(OC)cc2)cc1	-1	-2	1	-4	0	4	/
CC1(C)CC(c2nc(-c3ccc([N+](=O)[O-])cc3)cs2)CCO1 (centres undefined)	1	-4	4.8*	-5	0	16	2
COC(=O)c1ccccc1NC(=S)NC(C)=O	1	-1	0	-3	0	5	/
CN1C2C=C3C(C#N)=C(N)C(C#N)(C#N)[C@@H](c4ccc(Cl)cc4)[C@@H]3C1CC2 (some centres undefined)	40	-3	1	-5	0	13	/
COc1ccc(NC(=O)/C=C/c2ccco2)cn1	8	-6	4.9*	-1	0	2	2
CCOC(=O)C(CNc1ccc(OCc2ccccc2)cc1)NC(=O)c1ccccc1 (centres undefined)	/	/	0	/	/	/	/
Cc1cc(O)c(/C=N/OCc2ccc(Cl)cc2Cl)c(=O)o1	1	-3	2	0	-1	20	/
COc1cc2c(cc1OC)CN(c1ccc([N+](=O)[O-])cc1Cl)CC2	0	-1	4.8*	-3	5	27	1
COc1cc(/C=N/Nc2ncnc3sc4c(c23)CCC4)ccc1O	/	-9	5.5*	-2	0	5	4
CCn1c2ccccc2c2nc3cc(C(=O)O)ccc3nc21	/	-9	3	11	-1	/	/
CCN1C(=O)/C(=C\c2nc3ccccc3c(=O)n2CC)c2ccccc21	35	-10	4.7*	-3	-1	6	1
